High-throughput results (PubChem BioAssay)
CXCR6 inh: CXCR6 receptor inhibitors, primary screen, cell-based, beta-arrestin, luminescence, CHO-K1 PathHunter, 1536-well; 360,000 tested, 0.36% active; C-X-C chemokine receptor type 6 (Homo sapiens), O00574; AID 602244, 2012; inhibition, % at 20 µM; in the data active = inhibition above about 34%, passing the limit was not always enough;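 also: antagonist mode with CXCL16 agonist at 10 nM final; 0% = 10 nM CXCL16 with DMSO and 100% = unstimulated wells without agonist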
APJ antag: antagonists of human apelin receptor APJ, primary screen, CHO-K1 cells, beta-arrestin complementation, luminescence; P35414; inhibition, % at 20 µM; 330,000 tested, 0.32% active;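 active = inhibition above about 40% at 20 µM, limit read from the data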;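 also: cells challenged with 10 nM apelin-13 agonist together with compound; plate controls were apelin-13 plus DMSO wells for no effect and DMSO wells lacking apelin-13 for full effect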
Target sequence (P35414 whole entry, looked up): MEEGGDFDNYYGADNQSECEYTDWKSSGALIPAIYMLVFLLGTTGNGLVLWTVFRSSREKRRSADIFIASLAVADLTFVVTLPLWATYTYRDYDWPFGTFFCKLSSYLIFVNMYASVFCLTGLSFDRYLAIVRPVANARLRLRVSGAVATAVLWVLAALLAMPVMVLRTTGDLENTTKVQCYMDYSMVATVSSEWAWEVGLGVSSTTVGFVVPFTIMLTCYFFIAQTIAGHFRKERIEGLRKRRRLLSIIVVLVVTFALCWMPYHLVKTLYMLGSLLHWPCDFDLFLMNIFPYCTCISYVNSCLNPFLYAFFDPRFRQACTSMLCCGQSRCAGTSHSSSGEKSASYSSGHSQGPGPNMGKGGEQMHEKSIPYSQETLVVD
APJ agonist: agonists of human apelin receptor APJ, primary screen, CHO-K1 cells, PathHunter beta-arrestin, luminescence; P35414; 0% DMSO wells, 100% apelin; activation, % at 20 µM; 330,000 tested, 0.11% active; AID 2520, 2010;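 active = activation more than six SD over the plate average, tested at 20 µM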;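 also: 0% = DMSO alone and 100% = apelin-13 at 10 nM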
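Incubation: overnight seeding, 90 min compound at 25 °C, 1 h detection; test system: PathHunter CHO-K1 APJ (AGTRL-1) beta-arrestin reporter cells; amount: 1000 cells/well; doses: one dose, 20 µM compound, 1% DMSO; measured by: beta-gal luminescence; measure: agonist-driven arrestin binding to APJ; benchmarks: negative DMSO alone, positive Apelin-13 at 10 nM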
CCR6 antag: CCR6 receptor antagonists, primary screen, cell-based, CHO-K1, luminescence, beta-arrestin, uHTS; C-C chemokine receptor type 6 (Homo sapiens), P51684; CHO-K1 CCR6 PathHunter beta-arrestin, CCL20-stimulated; inhibition, % at 20 µM; 340,000 tested, 0.49% active;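 active = compounds whose inhibition of the agonist-driven luminescence signal at 20 µM reaches about 50%, limit read from the data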;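 also: cells stimulated with CCL20 at 14 nM final; plate controls were DMSO with CCL20 for no effect and DMSO without agonist for full effect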
EBI2 block: EBI2 receptor antagonists, beta-arrestin recruitment, primary screen, cell-based, luminescence, 7a,25-OHC stimulation, uHTS; G-protein coupled receptor 183 (Homo sapiens), P32249; 360,000 tested, 0.81% active; 7a,25-OHC stimulated; inhibition, % at 5 µM; in the data active = inhibition above about 38%;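 also: enzyme fragment complementation signal reports receptor beta-arrestin coupling in cells; 0% = agonist plus DMSO wells and 100% = wells without agonist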
HTR2A ag: mouse Htr2a agonists via beta-arrestin recruitment, primary screen, cell-based, luminescence | 360,000 tested, 0.66% active | CHO-K1 mHTR2A beta-arrestin complementation; percent of 30 µM serotonin response | 5-hydroxytryptamine receptor 2A (Mus musculus), P35363 | activation, % at 7.6 µM;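 active = activation above a run cutoff, the mean activation of all tested compounds plus 3 SD, cut at about 14% in these data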;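 also: 0% = plate median of compound wells and 100% = 30 µM serotonin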
OPRM1 ag: OPRM1 agonists via beta-arrestin recruitment, confirmation, counter-screen for mouse HTR2A agonist project, cell-based, luminescence, single concentration | shares compounds with HTR2A ag | U2OS OPRM1 beta-arrestin PathHunter; DMSO 0%, DAMGO 9.3 µM 100% | activation, % at 9.3 µM | 2,300 tested, 5.3% active | AID 624380, 2012;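 active = mean activation above the mean of DMSO-only wells plus 3 SD, cut at about 0.5% in these data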
m5-HT2A ag conf: mouse HTR2A agonists, beta-arrestin recruitment, confirmation, cell-based, luminescence, CHO-K1 PathHunter, triplicate; shares compounds with HTR2A ag; DMSO 0%, 30 µM serotonin 100%; activation, % at 7.6 µM; 2,300 tested, 19% active; AID 624381, 2012;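 active = mean activation across triplicates above the hit threshold derived in the original primary screen, cut at about 15% in these data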
Numbers without * were called inactive. This is a sample that favours compounds with a hit; in the whole collection about 2.1% have one here.

For CC(=O)NCC1(c2ccccc2)CCN(CC2COc3ccccc3O2)CC1 (configuration not stated) the results were CXCR6 inh 3, EBI2 block -11, HTR2A ag 20*, OPRM1 ag 0 and m5-HT2A ag conf 44*.
`CCc1nn(CC(=O)NCCc2ccc(S(N)(=O)=O)cc2)c(=O)c2cc3sccc3n12` gave CXCR6 inh 1, APJ antag 19, APJ agonist -2, CCR6 antag 6, EBI2 block -2, HTR2A ag 27*, OPRM1 ag -1 and m5-HT2A ag conf -2.
For COc1ccc(NC(=O)C2CCN(S(=O)(=O)c3c(C)noc3C)CC2)cc1OC the results were CXCR6 inh -2, APJ antag 2, APJ agonist 6, CCR6 antag 7, EBI2 block -10 and HTR2A ag 7.
CC(C)c1ccc2c(c1)C1Cc3ccccc3C1N2 (configuration not stated) was read as CXCR6 inh -3, APJ antag 4, APJ agonist -2, CCR6 antag 25, EBI2 block 21 and HTR2A ag 0.
Screening O=C(O)c1nn(CC(=O)N(C2CCCCC2)C2CCCCC2)c(=O)c2ccccc12 returned CXCR6 inh 4, APJ antag 14, APJ agonist -4, CCR6 antag 11, EBI2 block 35, HTR2A ag 33*, OPRM1 ag 0 and m5-HT2A ag conf 1.
COCCNC(=O)CCn1nc(-c2ccc(Cl)cc2)ccc1=O was read as CXCR6 inh -9, APJ antag 20, APJ agonist 0, CCR6 antag -7, EBI2 block -9 and HTR2A ag -1.
`COc1cccc(-n2c(SCC(=O)NC3CCCC3)nnc2-c2ccco2)c1` gave CXCR6 inh 4, APJ antag 5, APJ agonist -5, CCR6 antag 7, EBI2 block -1 and HTR2A ag -1.
CC(=O)c1cccc(NC(=O)NCc2cccs2)c1 was read as CXCR6 inh -1, APJ antag 10, APJ agonist -6, CCR6 antag 20, EBI2 block 4 and HTR2A ag 8.
COc1cc(OC)nc(NC(=S)NC(=O)c2ccccc2)n1 was read as CXCR6 inh 7, APJ antag -9, APJ agonist 2, CCR6 antag 14, EBI2 block 0, HTR2A ag 28*, OPRM1 ag 0 and m5-HT2A ag conf -1.
For COc1ccc(NC(=O)C2CCN(S(=O)(=O)c3cccc4cccnc34)CC2)cc1OC the results were CXCR6 inh -4, APJ antag 2, APJ agonist -3, EBI2 block -5, HTR2A ag 17*, OPRM1 ag 0 and m5-HT2A ag conf -3.
`C[C@@H]1CC[C@]2(C(=O)O[C@@H]3O[C@H](CO)[C@@H](O)[C@H](O)[C@H]3O)CC[C@]3(C)C(=CCC4[C@@]5(C)CC[C@H](O[C@@H]6OC[C@H](O)[C@H](O[C@@H]7O[C@H](CO)[C@@H](O)[C@H](O)[C@H]7O)[C@H]6O)C(C)(C)C5CC[C@]43C)C2[C@]1(C)O` (some centres not stated) gave CXCR6 inh -3, APJ antag 2, APJ agonist -3, CCR6 antag -24, EBI2 block 1 and HTR2A ag 9.
S=C(NC1CCCCC1)N1CCN(Cc2ccccc2Cl)CC1 was read as CXCR6 inh -7, APJ antag -7, APJ agonist 0, CCR6 antag 7, EBI2 block -8, HTR2A ag 17*, OPRM1 ag 0 and m5-HT2A ag conf 1.
For CC1(C)Oc2ccc3ccc(=O)oc3c2/C(=C/Nc2cccc(O)c2)C1=O the results were CXCR6 inh 9, APJ antag 3, APJ agonist 3, CCR6 antag 8, EBI2 block -1, HTR2A ag 17*, OPRM1 ag 0 and m5-HT2A ag conf 4.
O=C(NC1CC1)c1ccc(NS(=O)(=O)c2ccccc2)cc1 was read as CXCR6 inh 1, APJ antag -5, APJ agonist 13, CCR6 antag -6, EBI2 block 2 and HTR2A ag -6.
Screening CCC/C(O)=C1\C(=O)CCCC1=NCCc1ccc(OCC)c(OCC)c1 returned CXCR6 inh -16, APJ antag -4, APJ agonist 0, CCR6 antag 11, EBI2 block 0, HTR2A ag 15*, OPRM1 ag -1 and m5-HT2A ag conf -3.
Screening COc1ccc(S(=O)(=O)NCC2CCCN(C(=O)CNC(C)=O)C2)cc1 (configuration not stated) returned CXCR6 inh 4, APJ antag -8, APJ agonist -1, CCR6 antag -1, EBI2 block -5 and HTR2A ag 0.
For COc1cc(Br)cc(CN2CCN(c3ncccn3)CC2)c1O the results were CXCR6 inh 10, APJ antag 18, APJ agonist -3, CCR6 antag 7, EBI2 block 8, HTR2A ag 33*, OPRM1 ag 0 and m5-HT2A ag conf 106*.
CCCN1CCN(C(=S)Nc2ccc(S(N)(=O)=O)cc2)CC1 was read as CXCR6 inh -6, APJ antag 3, APJ agonist -2, CCR6 antag 7, EBI2 block -10, HTR2A ag 16*, OPRM1 ag -1 and m5-HT2A ag conf -1.
For Cc1ccc(C(=O)NCc2ccco2)cc1S(=O)(=O)N1CCCCC1 the results were CXCR6 inh 4, APJ antag 5, APJ agonist -7, CCR6 antag 14, EBI2 block -2 and HTR2A ag 0.
For Cc1cc(C)c(CN2CCN(C(=O)Cn3cnc4c(NCc5ccccc5)ncnc43)CC2)c(C)c1 the results were CXCR6 inh 1, CCR6 antag 26, EBI2 block -4, HTR2A ag 22* and m5-HT2A ag conf 8.
